Data taken from ChEMBL document CHEMBL4428036, “Discovery of novel berberine imidazoles as safe antimicrobial agents by down regulating ROS generation” (Bioorg Med Chem Lett, 2016).
≈ marks a conversion by molar mass, not a printed value. Calls of active or inactive are those of the source. No cut-off for these calls is given here.

Columns and labels:
[1] = system: Staphylococcus aureus; test: Antimicrobial activity against Staphylococcus aureus ATCC 25923 incubated for 24 hrs by NCCLS protocol based method; format: functional; conditions: ATCC 25923, 24 h
Summary of the method: (§1)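 Two-fold serial broth microdilution in 96-well plates per NCCLS standards. MIC (µg/mL) taken as the lowest concentration giving complete growth inhibition. Berberine, chloromycin and norfloxacin were positive controls for bacteria; fluconazole for fungi.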

[2] = system: Candida albicans; test: Antimicrobial activity against Candida albicans ATCC 10231 incubated for 24 hrs by NCCLS protocol based method; conditions: ATCC 10231, 24 h
[3] = system: Escherichia coli; test: Antimicrobial activity against Escherichia coli JM109 incubated for 24 hrs by NCCLS protocol based method; format: functional; conditions: JM109, 24 h; summary of the method: as §1
[4] = system: Cyberlindnera jadinii; test: Antimicrobial activity against Candida utilis ATCC 9950 incubated for 24 hrs by NCCLS protocol based method; format: functional; conditions: Williopsis jadinii, ATCC 9950, 24 h
[5] = system: Pseudomonas aeruginosa; test: Antimicrobial activity against Pseudomonas aeruginosa ATCC 27853 incubated for 24 hrs by NCCLS protocol based method; format: functional; conditions: ATCC 27853, 24 h; summary of the method: as §1
[6] = system: Staphylococcus aureus; test: Antimicrobial activity against methicillin-resistant Staphylococcus aureus N315 incubated for 24 hrs by NCCLS protocol based method; format: functional; conditions: N315, 24 h
Summary of the method: (§2)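 Standard two-fold serial broth microdilution in 96-well plates per NCCLS; MIC (µg/mL) read as lowest concentration giving complete inhibition of microbial growth. Berberine, chloromycin and norfloxacin served as positive controls.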

[7] = Antimicrobial activity against Eberthella typhosa ATCC 14028 incubated for 24 hrs by NCCLS protocol based method; format: functional; conditions: ATCC 14028, 24 h; summary of the method: as §2
[8] = Antimicrobial activity against Candida mycoderma ATCC 9888 incubated for 24 hrs by NCCLS protocol based method; format: functional, Candida vini; conditions: Kregervanrija fluxuum, ATCC 9888, 24 h
[9] = system: Saccharomyces cerevisiae; test: Antimicrobial activity against beer yeast ATCC 9763 incubated for 24 hrs by NCCLS protocol based method; format: functional; conditions: ATCC 9763, 24 h
[10] = system: Micrococcus luteus; test: Antimicrobial activity against Micrococcus luteus ATCC 4698 incubated for 24 hrs by NCCLS protocol based method; format: functional; conditions: ATCC 4698, 24 h; summary of the method: as §1
[11] = system: Bacillus subtilis; test: Antimicrobial activity against Bacillus subtilis ATCC 6633 incubated for 24 hrs by NCCLS protocol based method; format: functional; conditions: ATCC 6633, 24 h; summary of the method: as §1
[12] = system: Proteus hauseri; test: Antimicrobial activity against Bacillus proteus ATCC13315 incubated for 24 hrs by NCCLS protocol based method; format: functional; conditions: ATCC13315, 24 h; summary of the method: as §1
[13] = system: Aspergillus flavus; test: Antimicrobial activity against Aspergillus flavus ATCC 204304 incubated for 24 hrs by NCCLS protocol based method; format: functional; conditions: ATCC 204304, 24 h
[14] = system: HepG2; test: (§3) Cytotoxicity against human HepG2 cells assessed as cell viability at 6.25 to 100 ug/ml by MTT assay; format: cell-based; conditions: hepg2
Summary of the method: (§4)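 HepG2 cells exposed to compound up to 100 μg/mL. Viability read by colorimetric MTT assay with berberine as control. Mean of three parallels ± one standard deviation.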

[15] = system: HepG2; test: Induction of ROS production in human HepG2 cells at 6.25 to 100 uM by DCFH-DA as probe based fluorescence microscopy; format: functional, cell-based
Summary of the method: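 Intracellular ROS detected with the fluorescent probe DCFH-DA and imaged by fluorescence microscopy. Compounds tested at 6.25, 12.5, 25, 50 and 100 μM, with berberine for comparison.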

[16] = system: Calf thymus DNA; test: Binding affinity to calf thymus DNA by neutral red dye based UV-Visible spectroscopy; format: nucleic-acid assay; conditions: Bos taurus
[17] = as §3; format: cell-based; conditions: HepG2 cells, read-out: Activity; summary of the method: as §4
[18] = system: Calf thymus DNA; test: Binding affinity to calf thymus DNA by UV-Visible spectroscopy; format: nucleic-acid assay; conditions: Bos taurus
Summary of the method: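 Calf thymus DNA held at a fixed concentration in Tris-HCl buffer pH 7.4, titrated with increasing compound. UV-vis absorption spectra recorded in 1.0 cm quartz cells, following the 260 nm DNA band. DNA concentration set from A260 using ε260 = 6600 L mol⁻¹ cm⁻¹ per phosphate. Purity confirmed by A260/A280 > 1.8.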

| Structure (SMILES) | MIC [1] | MIC80 [2] | MIC [3] | MIC80 [4] | MIC [5] | MIC [6] | MIC [7] | MIC80 [8] | MIC80 [9] | MIC [10] | MIC [11] | MIC [12] | MIC80 [13] | Activity [14] | Activity [15] | Activity [16] | viability [17] | K [18] |
| --- | --- | --- | --- | --- | --- | --- | --- | --- | --- | --- | --- | --- | --- | --- | --- | --- | --- | --- |
| CCCc1nccn1Cc1cc(OC)c(O)c2c[n+]3c(cc12)-c1cc2c(cc1CC3)OCO2.[Cl-] | 16 µg/mL | 64 µg/mL | 64 µg/mL | 128 µg/mL | 128 µg/mL | 32 µg/mL | 64 µg/mL | 128 µg/mL | 32 µg/mL | 32 µg/mL | 64 µg/mL | 64 µg/mL | 128 µg/mL | – | – | – | – | – |
| CCc1nccn1Cc1cc(OC)c(O)c2c[n+]3c(cc12)-c1cc2c(cc1CC3)OCO2.[Cl-] | 8 µg/mL | 64 µg/mL | 32 µg/mL | 64 µg/mL | 64 µg/mL | 16 µg/mL | 64 µg/mL | 256 µg/mL | 16 µg/mL | 16 µg/mL | 32 µg/mL | 64 µg/mL | 128 µg/mL | – | – | – | – | – |
| CCn1cc(C(=O)O)c(=O)c2cc(F)c(N3CCNCC3)cc21 [NORFLOXACIN] | 2 µg/mL (≈ 6.26 µM) | – | 16 µg/mL (≈ 50.1 µM) | – | 2 µg/mL (≈ 6.26 µM) | 8 µg/mL (≈ 25.1 µM) | 4 µg/mL (≈ 12.5 µM) | – | – | 2 µg/mL (≈ 6.26 µM) | 1 µg/mL (≈ 3.13 µM) | 4 µg/mL (≈ 12.5 µM) | – | – | – | – | – | – |
| COc1cc(Cn2cnc(C)c2)c2cc3[n+](cc2c1O)CCc1cc2c(cc1-3)OCO2.[Cl-] | 8 µg/mL | 128 µg/mL | 32 µg/mL | 64 µg/mL | 128 µg/mL | 32 µg/mL | 64 µg/mL | 128 µg/mL | 32 µg/mL | 16 µg/mL | 32 µg/mL | 32 µg/mL | 64 µg/mL | – | – | – | – | – |
| CCCCCCCCCCCCCCCCCc1nccn1Cc1cc(OC)c(O)c2c[n+]3c(cc12)-c1cc2c(cc1CC3)OCO2.[Cl-] | 256 µg/mL | 256 µg/mL | 256 µg/mL | 512 µg/mL | 256 µg/mL | 128 µg/mL | 512 µg/mL | 256 µg/mL | 256 µg/mL | 256 µg/mL | 256 µg/mL | 256 µg/mL | 256 µg/mL | – | – | – | – | – |
| COc1cc(Cn2ccnc2C)c2cc3[n+](cc2c1O)CCc1cc2c(cc1-3)OCO2.[Cl-] | 16 µg/mL | 64 µg/mL | 32 µg/mL | 32 µg/mL | 64 µg/mL | 32 µg/mL | 32 µg/mL | 128 µg/mL | 16 µg/mL | 16 µg/mL | 64 µg/mL | 64 µg/mL | 32 µg/mL | – | – | – | – | – |
| COc1cc(Cn2cc(C)nc2C)c2cc3[n+](cc2c1O)CCc1cc2c(cc1-3)OCO2.[Cl-] | 64 µg/mL | 128 µg/mL | 128 µg/mL | 128 µg/mL | 128 µg/mL | 64 µg/mL | 128 µg/mL | 128 µg/mL | 256 µg/mL | 64 µg/mL | 128 µg/mL | 128 µg/mL | 128 µg/mL | – | – | – | – | – |
| CCCCc1nccn1Cc1cc(OC)c(O)c2c[n+]3c(cc12)-c1cc2c(cc1CC3)OCO2.[Cl-] | 32 µg/mL | 64 µg/mL | 128 µg/mL | 256 µg/mL | 128 µg/mL | 32 µg/mL | 128 µg/mL | 256 µg/mL | 64 µg/mL | 32 µg/mL | 64 µg/mL | 128 µg/mL | 64 µg/mL | – | – | – | – | – |
| COc1ccc2cc3[n+](cc2c1OC)CCc1cc2c(cc1-3)OCO2.[Cl-] [BERBERINE CHLORIDE] | 512 µg/mL | 512 µg/mL | 512 µg/mL | 256 µg/mL | 256 µg/mL | 128 µg/mL | 512 µg/mL | 128 µg/mL | 128 µg/mL | 512 µg/mL | 512 µg/mL | 256 µg/mL | 512 µg/mL | Toxic | – | – | – | – |
| CCCCCCCCCCCc1nccn1Cc1cc(OC)c(O)c2c[n+]3c(cc12)-c1cc2c(cc1CC3)OCO2.[Cl-] | 128 µg/mL | 128 µg/mL | 256 µg/mL | 256 µg/mL | 256 µg/mL | 64 µg/mL | 256 µg/mL | 128 µg/mL | 128 µg/mL | 128 µg/mL | 128 µg/mL | 128 µg/mL | 256 µg/mL | – | – | – | – | – |
| CCc1nc(C)cn1Cc1cc(OC)c(O)c2c[n+]3c(cc12)-c1cc2c(cc1CC3)OCO2.[Cl-] | 64 µg/mL | 128 µg/mL | 128 µg/mL | 128 µg/mL | 128 µg/mL | 64 µg/mL | 128 µg/mL | 128 µg/mL | 128 µg/mL | 64 µg/mL | 128 µg/mL | 128 µg/mL | 128 µg/mL | – | – | – | – | – |
| COc1cc(Cn2ccnc2)c2cc3[n+](cc2c1O)CCc1cc2c(cc1-3)OCO2.[Cl-] | 32 µg/mL | 64 µg/mL | 32 µg/mL | 32 µg/mL | 64 µg/mL | 32 µg/mL | 1 µg/mL | 128 µg/mL | 32 µg/mL | 16 µg/mL | 8 µg/mL | 64 µg/mL | 64 µg/mL | – | Active | Active | > 87% | 5.22 ×10³ L/mol |
| OC(Cn1cncn1)(Cn1cncn1)c1ccc(F)cc1F [FLUCONAZOLE] | – | 32 µg/mL (≈ 104 µM) | – | 8 µg/mL (≈ 26.1 µM) | – | – | – | 32 µg/mL (≈ 104 µM) | 16 µg/mL (≈ 52.2 µM) | – | – | – | 256 µg/mL (≈ 836 µM) | – | – | – | – | – |
